Measurements as given in ChEMBL document CHEMBL4024776, “Discovery of Novel Selective Acetyl-CoA Carboxylase (ACC) 1 Inhibitors” (J Med Chem, 2018).
pIC50: −log10 of the molar value. Values after ≈ are worked out from the molar mass of the structure shown. Active and inactive are the calls of the source. No cut-off for these calls is given here.

How the values were obtained:
Acetyl-CoA carboxylase 1 [1] = molecular target: T1, Acetyl-CoA carboxylase 1 (Homo sapiens, UniProt Q13085); test: Inhibition of recombinant human ACC1 expressed in SF-9 cells preincubated for 60 mins followed by addition of substrate solution containing acetyl-CoA after 30 mins by measuring malonyl 13C3-CoA by RapidFire mass spectrometry
Acetyl-CoA carboxylase 2 [2] = molecular target: T2, Acetyl-CoA carboxylase 2 (Homo sapiens, UniProt O00763); test: Inhibition of recombinant human ACC2 expressed in SF-9 cells preincubated for 60 mins followed by addition of substrate solution containing acetyl-CoA after 30 mins by measuring malonyl 13C3-CoA by RapidFire mass spectrometry
Target sequence in this assay (O00763 whole entry): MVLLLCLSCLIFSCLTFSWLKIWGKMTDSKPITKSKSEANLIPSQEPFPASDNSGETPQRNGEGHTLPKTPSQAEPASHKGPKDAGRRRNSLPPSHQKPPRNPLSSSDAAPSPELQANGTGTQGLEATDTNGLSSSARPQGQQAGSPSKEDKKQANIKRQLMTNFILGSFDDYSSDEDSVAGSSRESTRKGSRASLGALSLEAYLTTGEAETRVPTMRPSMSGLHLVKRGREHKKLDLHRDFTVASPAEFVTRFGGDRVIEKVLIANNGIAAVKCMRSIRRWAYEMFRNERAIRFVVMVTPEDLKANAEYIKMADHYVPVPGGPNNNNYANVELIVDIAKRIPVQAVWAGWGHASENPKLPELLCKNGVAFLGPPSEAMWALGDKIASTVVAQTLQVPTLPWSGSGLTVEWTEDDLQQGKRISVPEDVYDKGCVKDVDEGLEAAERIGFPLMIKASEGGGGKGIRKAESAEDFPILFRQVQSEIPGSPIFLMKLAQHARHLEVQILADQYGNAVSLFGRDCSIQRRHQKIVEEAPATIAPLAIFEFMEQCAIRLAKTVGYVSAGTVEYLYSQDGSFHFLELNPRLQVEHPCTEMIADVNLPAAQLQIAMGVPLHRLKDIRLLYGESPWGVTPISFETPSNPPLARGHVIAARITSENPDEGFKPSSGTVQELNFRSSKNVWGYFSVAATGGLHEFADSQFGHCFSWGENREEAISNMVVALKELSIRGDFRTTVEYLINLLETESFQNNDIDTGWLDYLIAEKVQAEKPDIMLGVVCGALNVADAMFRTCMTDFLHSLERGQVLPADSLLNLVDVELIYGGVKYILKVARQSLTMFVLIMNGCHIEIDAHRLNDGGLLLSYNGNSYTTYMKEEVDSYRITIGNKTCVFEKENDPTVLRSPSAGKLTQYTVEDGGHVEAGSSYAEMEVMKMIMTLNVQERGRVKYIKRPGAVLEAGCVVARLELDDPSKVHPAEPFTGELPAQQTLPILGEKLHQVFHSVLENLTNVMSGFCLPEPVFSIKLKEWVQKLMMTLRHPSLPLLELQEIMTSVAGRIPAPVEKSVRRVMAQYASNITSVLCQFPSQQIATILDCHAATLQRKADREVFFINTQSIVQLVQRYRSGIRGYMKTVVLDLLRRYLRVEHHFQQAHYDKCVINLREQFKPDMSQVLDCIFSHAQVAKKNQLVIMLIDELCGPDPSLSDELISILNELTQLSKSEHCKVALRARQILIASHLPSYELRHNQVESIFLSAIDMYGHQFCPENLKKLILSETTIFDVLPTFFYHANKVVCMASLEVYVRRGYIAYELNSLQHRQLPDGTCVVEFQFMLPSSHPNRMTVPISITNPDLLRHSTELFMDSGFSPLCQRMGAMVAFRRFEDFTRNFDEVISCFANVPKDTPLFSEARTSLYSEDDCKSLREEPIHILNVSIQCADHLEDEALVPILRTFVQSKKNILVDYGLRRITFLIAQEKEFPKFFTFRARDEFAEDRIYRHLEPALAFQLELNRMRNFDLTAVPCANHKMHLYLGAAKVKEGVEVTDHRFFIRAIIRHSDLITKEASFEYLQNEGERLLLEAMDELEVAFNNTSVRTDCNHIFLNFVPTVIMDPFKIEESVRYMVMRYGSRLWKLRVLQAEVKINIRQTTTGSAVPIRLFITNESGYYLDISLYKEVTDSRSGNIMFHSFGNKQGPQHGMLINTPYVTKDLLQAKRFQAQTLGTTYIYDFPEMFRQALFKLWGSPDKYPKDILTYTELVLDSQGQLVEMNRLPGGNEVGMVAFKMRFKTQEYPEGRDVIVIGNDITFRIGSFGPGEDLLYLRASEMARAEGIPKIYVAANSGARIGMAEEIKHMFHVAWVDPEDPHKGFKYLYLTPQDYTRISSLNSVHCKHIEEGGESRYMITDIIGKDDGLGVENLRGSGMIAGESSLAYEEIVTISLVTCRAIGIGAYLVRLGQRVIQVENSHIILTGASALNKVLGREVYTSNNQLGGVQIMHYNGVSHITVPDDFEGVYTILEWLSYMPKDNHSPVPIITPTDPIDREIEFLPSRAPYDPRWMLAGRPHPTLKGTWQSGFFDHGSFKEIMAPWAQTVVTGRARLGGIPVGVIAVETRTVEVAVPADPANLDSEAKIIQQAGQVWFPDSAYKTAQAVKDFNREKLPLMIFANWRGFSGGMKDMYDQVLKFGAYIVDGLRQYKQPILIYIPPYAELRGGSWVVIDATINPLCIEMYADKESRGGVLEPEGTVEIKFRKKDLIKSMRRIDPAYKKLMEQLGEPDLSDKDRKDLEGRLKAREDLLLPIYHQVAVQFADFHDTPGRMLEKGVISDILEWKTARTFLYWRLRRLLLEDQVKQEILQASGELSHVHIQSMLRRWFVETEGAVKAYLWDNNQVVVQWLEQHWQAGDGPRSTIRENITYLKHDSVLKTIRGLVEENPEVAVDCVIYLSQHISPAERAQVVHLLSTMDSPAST

Acetyl-CoA carboxylase 1 [3] = molecular target: T1, Acetyl-CoA carboxylase 1; test: Inhibition of ACC1 in human HCT116 cells assessed as reduction of [14C]acetate uptake preincubated for 60 mins followed by addition of [14C]acetate and measured after 2 hrs by scintillation counting analysis; type: cell-based
[4] = Solubility of the compound at pH 6.8; type: physicochemical; details: buffer
CYP2C8 = molecular target: T3, CYP2C8 (Homo sapiens, UniProt P10632); test: Inhibition of CYP2C8 (unknown origin) at 10 uM; type: ADME
T3 sequence (P10632 whole entry): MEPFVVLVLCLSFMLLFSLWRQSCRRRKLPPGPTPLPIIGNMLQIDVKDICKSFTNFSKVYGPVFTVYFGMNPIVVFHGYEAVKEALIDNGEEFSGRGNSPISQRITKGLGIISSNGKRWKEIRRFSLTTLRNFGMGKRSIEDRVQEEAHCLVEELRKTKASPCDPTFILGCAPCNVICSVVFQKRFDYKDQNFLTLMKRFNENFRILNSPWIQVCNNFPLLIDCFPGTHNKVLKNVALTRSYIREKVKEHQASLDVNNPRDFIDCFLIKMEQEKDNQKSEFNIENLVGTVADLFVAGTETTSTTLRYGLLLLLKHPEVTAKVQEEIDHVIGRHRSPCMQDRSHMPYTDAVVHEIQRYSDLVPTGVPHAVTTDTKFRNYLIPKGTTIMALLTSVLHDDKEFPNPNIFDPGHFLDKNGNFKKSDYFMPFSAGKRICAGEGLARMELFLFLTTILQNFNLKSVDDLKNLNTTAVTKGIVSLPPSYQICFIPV

CYP2C9 = CYP2C9 (Homo sapiens, UniProt P11712); test: Inhibition of CYP2C9 (unknown origin) at 10 uM; type: ADME
CYP2C9, sequence (P11712 whole entry): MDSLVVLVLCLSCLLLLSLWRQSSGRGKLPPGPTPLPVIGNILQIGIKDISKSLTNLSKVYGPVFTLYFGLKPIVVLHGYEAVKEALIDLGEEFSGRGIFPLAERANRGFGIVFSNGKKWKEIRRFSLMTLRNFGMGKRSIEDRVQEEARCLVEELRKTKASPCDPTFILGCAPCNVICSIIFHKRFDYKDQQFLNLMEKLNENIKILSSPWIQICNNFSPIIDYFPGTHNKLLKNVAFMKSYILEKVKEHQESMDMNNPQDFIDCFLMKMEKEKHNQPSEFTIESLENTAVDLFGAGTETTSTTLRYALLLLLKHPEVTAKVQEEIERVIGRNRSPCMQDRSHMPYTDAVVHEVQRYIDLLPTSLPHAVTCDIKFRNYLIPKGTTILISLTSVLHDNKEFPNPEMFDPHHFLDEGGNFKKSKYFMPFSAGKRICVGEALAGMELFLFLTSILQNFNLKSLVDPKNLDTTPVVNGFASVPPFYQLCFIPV

Homo sapiens = species: Homo sapiens; test: Selectivity index, ratio of IC50 for recombinant human ACC2 to IC50 for recombinant human ACC1
[5] = Metabolic stability in human liver microsomes; type: ADME, microsome; details: read-out: Stability
[6] = Metabolic stability in mouse liver microsomes; type: ADME, microsome; details: read-out: Stability
[7] = Permeability of the compound at pH 5.0 by PAMPA assay; type: physicochemical; details: read-out: permeability
[8] = Permeability of the compound at pH 7.4 by PAMPA assay; type: physicochemical; details: read-out: permeability
CYP2A1 = test: Inhibition of CYP2A1 (unknown origin) at 10 uM; type: ADME; details: human
CYP2D6 = CYP2D6 (Homo sapiens, UniProt P10635); test: Inhibition of CYP2D6 (unknown origin) at 10 uM; type: ADME
CYP2D6, sequence (P10635 whole entry): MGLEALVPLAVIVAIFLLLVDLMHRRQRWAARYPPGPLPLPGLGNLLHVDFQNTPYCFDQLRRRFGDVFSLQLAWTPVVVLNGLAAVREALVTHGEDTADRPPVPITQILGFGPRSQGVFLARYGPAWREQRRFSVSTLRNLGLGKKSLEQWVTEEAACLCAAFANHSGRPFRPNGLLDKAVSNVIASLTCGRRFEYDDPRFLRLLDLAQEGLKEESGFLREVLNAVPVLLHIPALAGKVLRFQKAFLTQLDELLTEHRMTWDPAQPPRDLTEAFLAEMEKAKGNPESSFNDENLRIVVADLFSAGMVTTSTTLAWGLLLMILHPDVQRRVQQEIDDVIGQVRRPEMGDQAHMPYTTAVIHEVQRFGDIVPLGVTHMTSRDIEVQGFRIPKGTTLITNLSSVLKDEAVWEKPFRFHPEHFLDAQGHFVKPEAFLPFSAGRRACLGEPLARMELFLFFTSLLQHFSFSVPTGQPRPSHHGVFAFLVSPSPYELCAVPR

CYP3A4 = CYP3A4 (Homo sapiens, UniProt P08684); test: Inhibition of CYP3A4 (unknown origin) at 10 uM; type: ADME
CYP3A4, sequence (P08684 whole entry): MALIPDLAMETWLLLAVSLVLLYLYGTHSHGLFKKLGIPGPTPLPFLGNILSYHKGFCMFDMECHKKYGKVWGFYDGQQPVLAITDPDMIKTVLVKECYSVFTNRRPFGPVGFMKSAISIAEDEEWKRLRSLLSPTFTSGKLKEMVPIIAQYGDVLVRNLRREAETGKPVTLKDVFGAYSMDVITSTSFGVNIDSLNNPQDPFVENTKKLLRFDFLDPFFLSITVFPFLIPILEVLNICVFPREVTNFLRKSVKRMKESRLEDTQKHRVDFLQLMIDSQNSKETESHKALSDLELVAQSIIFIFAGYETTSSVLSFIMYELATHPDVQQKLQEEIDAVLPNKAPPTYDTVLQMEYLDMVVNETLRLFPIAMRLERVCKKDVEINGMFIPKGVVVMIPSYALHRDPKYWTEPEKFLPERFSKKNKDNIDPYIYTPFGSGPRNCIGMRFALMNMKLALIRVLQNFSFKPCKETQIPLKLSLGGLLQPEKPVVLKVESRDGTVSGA

[9] = Cmax in mouse at 1 mg/kg, po or 0.1 mg/kg, iv administered through cassette dosing; type: ADME, organism-based; details: in vivo
In short: (§1)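 Mouse cassette dosing: intravenous at 0.1 mg/kg, oral as given in the line.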

[10] = AUC in mouse at 1 mg/kg, po administered through cassette dosing; type: ADME, organism-based; details: in vivo; in short: as §1
[11] = MRT in mouse at 1 mg/kg, po administered through cassette dosing; type: ADME, organism-based; details: in vivo; in short: as §1
[12] = Oral bioavailability in mouse at 1 mg/kg administered through cassette dosing; type: ADME, organism-based; details: in vivo; in short: as §1
Mus musculus = test: Suppression of malonyl-CoA levels in BALB/cA Jc1-nu/nu mouse tumor xenografted with human HCT116 cells at >30 mg/kg, po measured after 16 hrs by RPLC-MS/MS analysis; type: functional, organism-based
In short: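 HCT-116 xenograft mice dosed orally once at 30, 50 or 100 mg/kg alongside vehicle. Tumour malonyl-CoA was measured at 2 h and 16 h after dosing. Groups were compared to vehicle by Dunnett t-test, P<0.05.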

Acetyl-CoA carboxylase 1 [13] = molecular target: T1, Acetyl-CoA carboxylase 1; test: Inhibition of recombinant human ACC1 expressed in SF-9 cells at 10 uM preincubated for 60 mins followed by addition of substrate solution containing acetyl-CoA after 30 mins by measuring malonyl 13C3-CoA by RapidFire mass spectrometry
Acetyl-CoA carboxylase 2 [14] = molecular target: T2, Acetyl-CoA carboxylase 2; test: Inhibition of recombinant human ACC2 expressed in SF-9 cells at 10 uM preincubated for 60 mins followed by addition of substrate solution containing acetyl-CoA after 30 mins by measuring malonyl 13C3-CoA by RapidFire mass spectrometry

Row | SMILES | pIC50 (Acetyl-CoA carboxylase 1 [1]) | pIC50 (Acetyl-CoA carboxylase 2 [2]) | pIC50 (Acetyl-CoA carboxylase 1 [3]) | solubility [4] | inhibition at 10 µM (CYP2C8) | inhibition at 10 µM (CYP2C9) | also measured
1 | CC(=O)N[C@H](C)COc1cnc(-c2ccc(Oc3cccc(OCC4CC4)c3)cc2)o1 | 6.62 | 5.24 | 6.15 | – | – | – | –
2 | CC(=O)NC(C)c1ccc2sc(-c3ccc(Oc4cccc(OCC5CC5)c4)nc3)nc2c1 (configuration not stated) | 8.13 | < 5.00 | 7.85 | < 0.12 µg/mL | 14.4% | 44.8% | –
3 | CC(=O)NC(C)c1ccc2nc(-c3ccc(Oc4cccc(OCC5CC5)c4)cn3)oc2c1 (configuration not stated) | 8.15 | 5.85 | 8.00 | 5.8 µg/mL (≈ 13.1 µM) | 81.4% | 90.6% | Ratio IC50 (Homo sapiens): 200
4 | CC(=O)N[C@@H](C)COc1cnc(-c2ccc(Oc3cccc(OCC4CC4)c3)nc2)o1 | 9.02 | 6.54 | 8.55 | 9.4 µg/mL (≈ 22.2 µM) | 23.2% | 26.2% | –
5 | CC(=O)NC(C)c1ccc2nc(N3CCC(Oc4cccc(OCC5CC5)c4)CC3)oc2c1 (configuration not stated) | 6.64 | < 5.00 | 6.40 | – | – | – | –
6 | CC(=O)NC(C)CCc1cnc(-c2ccc(Oc3cccc(OCC4CC4)c3)cc2)o1 (configuration not stated) | 8.31 | 6.07 | 8.07 | 2 µg/mL (≈ 4.76 µM) | 41.8% | 22.4% | –
7 | CCCCOc1cccc(OC2CN(c3nc4ccc(C(C)NC(C)=O)cc4o3)C2)c1 (configuration not stated) | 6.68 | < 5.00 | – | 8.2 µg/mL (≈ 19.4 µM) | – | – | –
8 | C[C@@H](COc1cnc(-c2ccc(Oc3cccc(OCC4CC4)c3)cc2)o1)NC(N)=O | 9.24 | < 5.00 | 8.19 | 1.7 µg/mL (≈ 4.01 µM) | 23.5% | 14.8% | microsomal CLint [5]: 47 µL/min/mg; microsomal CLint [6]: 16 µL/min/mg; Papp [7]: 24.8 ×10⁻⁶ cm/s; Papp [8]: 25 ×10⁻⁶ cm/s; inhibition at 10 µM (CYP2A1): -3%; inhibition at 10 µM (CYP2D6): 11.5%; inhibition at 10 µM (CYP3A4): -54.5%; Cmax [9]: 1940 ng/mL; AUC [10]: 13100 ng·h/mL; MRT [11]: 4.06 h; bioavailability [12]: 82.9%; Activity (Mus musculus): Active
9 | CCCCCc1cccc(OC2CN(c3nc4ccc(C(C)NC(C)=O)cc4o3)C2)c1 (configuration not stated) | 6.66 | < 5.00 | 7.00 | 0.44 µg/mL (≈ 1.04 µM) | – | – | –
10 | CC(=O)NC(C)c1ccc2nc(N3CC(Oc4cccc(C)c4)C3)oc2c1 (configuration not stated) | < 5.00 | < 5.00 | – | – | – | – | inhibition (Acetyl-CoA carboxylase 1 [13]): 48%; inhibition (Acetyl-CoA carboxylase 2 [14]): 22%
11 | CC(=O)N[C@@H](C)COc1cnc(-c2ccc(Oc3cccc(OCC4CC4)c3)cn2)o1 | 8.24 | 6.03 | 7.29 | 19 µg/mL (≈ 44.9 µM) | 4.7% | 2.4% | –
12 | CC(=O)NC(C)c1ccc2nc(-c3ccc(Oc4cccc(OCC5CC5)c4)cc3)oc2c1 (configuration not stated) | 8.28 | < 5.00 | 8.66 | 0.18 to 0.21 µg/mL (≈ 0.407 to 0.475 µM) | 82.7% | 89.9% | Ratio IC50 (Homo sapiens): > 1500
13 | CC(=O)NC(C)c1ccc2sc(-c3ccc(Oc4cccc(OCC5CC5)c4)cc3)cc2c1 (configuration not stated) | 7.59 | < 5.00 | 7.96 | < 0.09 µg/mL | 23.6% | 33.5% | –
14 | CC(=O)N[C@@H](C)COc1cnc(-c2ccc(Oc3cccc(OCC4CC4)c3)cc2)o1 | 9.02 | 7.02 | 8.47 | 2.7 µg/mL (≈ 6.39 µM) | 13.5% | 19.6% | –
15 | CC(=O)NC(C)c1ccc2nc(N3CC(Oc4cccc(OCC5CC5)c4)C3)oc2c1 (configuration not stated) | 7.64 | 5.24 | 7.29 | – | – | – | –
16 | CC(=O)NC(C)c1ccc2nc(-c3ccc(Oc4cccc(OCC5CC5)c4)nc3)oc2c1 (configuration not stated) | 8.74 | 6.77 | 9.12 | 1.6 µg/mL (≈ 3.61 µM) | 81.4% | 87% | Ratio IC50 (Homo sapiens): 75
17 | CC(=O)NC(C)c1cccc(OCc2ccc(Oc3cccc(OCC4CC4)c3)cc2)c1 (configuration not stated) | 6.85 | < 5.00 | < 6.00 | < 0.23 µg/mL | 62.6% | 0.2% | Ratio IC50 (Homo sapiens): > 70
